From ChEMBL document CHEMBL5247575 (J Med Chem, 2018)

Experiments:
Klebsiella pneumoniae [1] = experiment: Synergistic antibacterial activity against Klebsiella pneumoniae 972/1910 producing KPC-3 assessed as cefepime MIC at 4 ug/ml by broth microdilution method; format: functional; details: dose 4 µg/ml
Klebsiella pneumoniae [2] = experiment: Antibacterial activity against Klebsiella pneumoniae jefferson 1775 producing OXA-48 by broth microdilution method; format: functional
Acinetobacter baumannii [3] = experiment: Synergistic antibacterial activity against Acinetobacter baumannii PR363 producing OXA-23 assessed as meropenem MIC at 4 ug/ml by broth microdilution method; format: functional; details: dose 4 µg/ml
Klebsiella pneumoniae [4] = experiment: Synergistic antibacterial activity against Klebsiella pneumoniae 1354/2241 producing KPC-3 assessed as cefepime MIC at 4 ug/ml by broth microdilution method; format: functional; details: dose 4 µg/ml
How it was run: (§1)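 Broth microdilution per CLSI guidelines, using custom frozen panels. […] Each partner drug was also tested alone. MICs were run in triplicate and the modal value is reported.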

Acinetobacter baumannii [5] = experiment: Synergistic antibacterial activity against Acinetobacter baumannii PR359 producing OXA-23 assessed as meropenem MIC at 8 ug/ml by broth microdilution method; format: functional; details: dose 8 µg/ml
How it was run: (§2)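 Broth microdilution per CLSI guidelines in frozen panels. Test compound held at fixed 8 mg/L while the partner β-lactam concentration was increased. Run in triplicate; modal MIC reported.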

Escherichia coli = experiment: Synergistic antibacterial activity against Escherichia coli DH10B transfected with pBC SK (-) OXA-48 assessed as meropenem MIC at 8 ug/ml by broth microdilution method; format: functional; details: dose 8 µg/ml; how it was run: as §1
Bacteria [6] = experiment: Inhibition of bacteria PDC-3 assessed as half life using nitrocefin as substrate
Klebsiella pneumoniae [7] = experiment: Synergistic antibacterial activity against Klebsiella pneumoniae 440/1360 producing KPC-2 assessed as cefepime MIC at 8 ug/ml by broth microdilution method; format: functional; details: dose 8 µg/ml; how it was run: as §1
Acinetobacter baumannii [8] = experiment: Synergistic antibacterial activity against Acinetobacter baumannii PR448 producing OXA-23 assessed as cefepime MIC at 8 ug/ml by broth microdilution method; format: functional; details: dose 8 µg/ml; how it was run: as §2
Acinetobacter baumannii [9] = experiment: Synergistic antibacterial activity against ADC deleted Acinetobacter baumannii transfected with pWH1266 producing OXA-24/40 assessed as cefepime MIC at 4 ug/ml by broth microdilution method; format: functional; details: dose 4 µg/ml
Klebsiella pneumoniae [10] = experiment: Synergistic antibacterial activity against Klebsiella pneumoniae 761/1723 producing KPC-3 assessed as cefepime MIC at 8 ug/ml by broth microdilution method; format: functional; details: dose 8 µg/ml; how it was run: as §1
Klebsiella pneumoniae [11] = experiment: Synergistic antibacterial activity against Klebsiella pneumoniae 935/1884 producing KPC-3 assessed as meropenem MIC at 4 ug/ml by broth microdilution method; format: functional; details: dose 4 µg/ml
Acinetobacter baumannii [12] = experiment: Synergistic antibacterial activity against Acinetobacter baumannii PR359 producing OXA-23 assessed as cefepime MIC at 4 ug/ml by broth microdilution method; format: functional; details: dose 4 µg/ml
Klebsiella pneumoniae [13] = experiment: Synergistic antibacterial activity against Klebsiella pneumoniae 1084/1957 producing KPC-3 assessed as cefepime MIC at 4 ug/ml by broth microdilution method; format: functional; details: dose 4 µg/ml; how it was run: as §1
Acinetobacter baumannii [14] = experiment: Synergistic antibacterial activity against Acinetobacter baumannii PR363 producing OXA-23 assessed as cefepime MIC at 8 ug/ml by broth microdilution method; format: functional; details: dose 8 µg/ml
Acinetobacter baumannii [15] = experiment: Synergistic antibacterial activity against Acinetobacter baumannii PR448 producing OXA-23 assessed as meropenem MIC at 4 ug/ml by broth microdilution method; format: functional; details: dose 4 µg/ml
Klebsiella pneumoniae [16] = experiment: Synergistic antibacterial activity against Klebsiella pneumoniae 11978 producing OXA-48 assessed as meropenem MIC at 8 ug/ml by broth microdilution method; format: functional; details: dose 8 µg/ml; how it was run: as §1
Acinetobacter baumannii [17] = experiment: Synergistic antibacterial activity against Acinetobacter baumannii PR408 producing OXA-24/40 assessed as meropenem MIC at 8 ug/ml by broth microdilution method; format: functional; details: dose 8 µg/ml
Pseudomonas aeruginosa [18] = experiment: Synergistic antibacterial activity against Pseudomonas aeruginosa CL232 assessed as cefepime MIC at 8 ug/ml by broth microdilution method; format: functional; details: dose 8 µg/ml
Klebsiella pneumoniae [19] = experiment: Synergistic antibacterial activity against Klebsiella pneumoniae 901/1860 producing KPC-3 assessed as meropenem MIC at 4 ug/ml by broth microdilution method; format: functional; details: dose 4 µg/ml
Acinetobacter baumannii [20] = experiment: Synergistic antibacterial activity against Acinetobacter baumannii PR381 producing OXA-24/40 assessed as meropenem MIC at 8 ug/ml by broth microdilution method; format: functional; details: dose 8 µg/ml
Acinetobacter baumannii [21] = experiment: Synergistic antibacterial activity against ADC deleted Acinetobacter baumannii transfected with pWH1266 producing OXA-24/40 assessed as meropenem MIC at 4 ug/ml by broth microdilution method; format: functional; details: dose 4 µg/ml
Klebsiella pneumoniae [22] = experiment: Synergistic antibacterial activity against Klebsiella pneumoniae 977/1916 producing KPC-3 assessed as meropenem MIC at 4 ug/ml by broth microdilution method; format: functional; details: dose 4 µg/ml
Acinetobacter baumannii [23] = experiment: Synergistic antibacterial activity against Acinetobacter baumannii PR408 producing OXA-24/40 assessed as cefepime MIC at 8 ug/ml by broth microdilution method; format: functional; details: dose 8 µg/ml
Klebsiella pneumoniae [24] = experiment: Synergistic antibacterial activity against Klebsiella pneumoniae 660/1568 producing KPC-3 assessed as meropenem MIC at 4 ug/ml by broth microdilution method; format: functional; details: dose 4 µg/ml; how it was run: as §1
Acinetobacter baumannii [25] = experiment: Synergistic antibacterial activity against Acinetobacter baumannii PR381 producing OXA-24/40 assessed as cefepime MIC at 4 ug/ml by broth microdilution method; format: functional; details: dose 4 µg/ml
Pseudomonas aeruginosa [26] = experiment: Synergistic antibacterial activity against Pseudomonas aeruginosa CL232 assessed as meropenem MIC at 4 ug/ml by broth microdilution method; format: functional; details: dose 4 µg/ml
Klebsiella pneumoniae [27] = experiment: Synergistic antibacterial activity against Klebsiella pneumoniae 440/1360 producing KPC-2 assessed as meropenem MIC at 8 ug/ml by broth microdilution method; format: functional; details: dose 8 µg/ml; how it was run: as §1
Klebsiella pneumoniae [28] = experiment: Synergistic antibacterial activity against Klebsiella pneumoniae 660/1568 producing KPC-3 assessed as cefepime MIC at 4 ug/ml by broth microdilution method; format: functional; details: dose 4 µg/ml; how it was run: as §1
Acinetobacter baumannii [29] = experiment: Synergistic antibacterial activity against ADC deleted Acinetobacter baumannii assessed as meropenem MIC at 4 ug/ml by broth microdilution method; format: functional; details: dose 4 µg/ml
Pseudomonas aeruginosa [30] = experiment: Synergistic antibacterial activity against Pseudomonas aeruginosa 776 assessed as cefepime MIC at 4 ug/ml by broth microdilution method; format: functional; details: dose 4 µg/ml
Acinetobacter baumannii [31] = experiment: Synergistic antibacterial activity against Acinetobacter baumannii PR440 producing OXA-23/24/40 assessed as meropenem MIC at 8 ug/ml by broth microdilution method; format: functional; details: dose 8 µg/ml
Acinetobacter baumannii [32] = experiment: Synergistic antibacterial activity against ADC deleted Acinetobacter baumannii transfected with pWH1266 OXA-23 assessed as meropenem MIC at 8 ug/ml by broth microdilution method; format: functional; details: dose 8 µg/ml; how it was run: as §2
Acinetobacter baumannii [33] = experiment: Synergistic antibacterial activity against Acinetobacter baumannii PR476 producing OXA-24/40 assessed as meropenem MIC at 4 ug/ml by broth microdilution method; format: functional; details: dose 4 µg/ml
Bacteria [34] = experiment: Inhibition of bacteria ADC-7 assessed as Koff rate using nitrocefin as substrate incubated for 30 mins
Acinetobacter baumannii [35] = experiment: Synergistic antibacterial activity against ADC deleted Acinetobacter baumannii transfected with pWH1266 producing OXA-24/40 assessed as meropenem MIC at 8 ug/ml by broth microdilution method; format: functional; details: dose 8 µg/ml
Klebsiella pneumoniae [36] = experiment: Synergistic antibacterial activity against Klebsiella pneumoniae 11978 producing OXA-48 assessed as meropenem MIC at 4 ug/ml by broth microdilution method; format: functional; details: dose 4 µg/ml; how it was run: as §1

Row | SMILES | MIC (Klebsiella pneumoniae [1]) | MIC (Acinetobacter baumannii [3]) | MIC (Klebsiella pneumoniae [4]) | MIC (Acinetobacter baumannii [5]) | MIC (Escherichia coli) | T1/2 (Bacteria [6]) | MIC (Klebsiella pneumoniae [7]) | MIC (Acinetobacter baumannii [8]) | MIC (Acinetobacter baumannii [9]) | MIC (Klebsiella pneumoniae [10]) | MIC (Klebsiella pneumoniae [11]) | MIC (Acinetobacter baumannii [12]) | MIC (Klebsiella pneumoniae [13]) | MIC (Acinetobacter baumannii [14]) | MIC (Acinetobacter baumannii [15]) | MIC (Klebsiella pneumoniae [16]) | MIC (Acinetobacter baumannii [17]) | MIC (Pseudomonas aeruginosa [18]) | MIC (Klebsiella pneumoniae [19]) | MIC (Acinetobacter baumannii [20]) | also measured
1 | O=C(NNC(=O)[C@@H]1CC[C@@H]2CN1C(=O)N2OS(=O)(=O)O)[C@@H]1CCNC1 | ≤ 0.12 µg/mL | > 16 µg/mL | ≤ 0.12 µg/mL | > 16 µg/mL | ≤ 0.12 µg/mL | 2.9 min | ≤ 0.12 µg/mL | 8 µg/mL | 16 µg/mL | ≤ 0.12 µg/mL | ≤ 0.12 µg/mL | 8 µg/mL | ≤ 0.12 µg/mL | 8 µg/mL | > 16 µg/mL | ≤ 0.12 µg/mL | > 16 µg/mL | 4 µg/mL | ≤ 0.12 µg/mL | > 16 µg/mL | MIC (Klebsiella pneumoniae [2]): > 16 µg/mL; MIC (Acinetobacter baumannii [21]): > 16 µg/mL; MIC (Klebsiella pneumoniae [22]): ≤ 0.12 µg/mL; MIC (Acinetobacter baumannii [23]): 16 µg/mL; MIC (Klebsiella pneumoniae [24]): ≤ 0.12 µg/mL; MIC (Acinetobacter baumannii [25]): 16 µg/mL; MIC (Pseudomonas aeruginosa [26]): > 16 µg/mL; MIC (Klebsiella pneumoniae [27]): ≤ 0.12 µg/mL; MIC (Klebsiella pneumoniae [28]): ≤ 0.12 µg/mL; MIC (Acinetobacter baumannii [29]): > 16 µg/mL; MIC (Pseudomonas aeruginosa [30]): 16 µg/mL; MIC (Acinetobacter baumannii [31]): > 16 µg/mL; MIC (Acinetobacter baumannii [32]): > 16 µg/mL; MIC (Acinetobacter baumannii [33]): 0.25 µg/mL; K (Bacteria [34]): 9 10^-4/s; MIC (Acinetobacter baumannii [35]): > 16 µg/mL
2 | O=C(NNC(=O)[C@@H]1CC[C@@H]2CN1C(=O)N2OS(=O)(=O)O)[C@@H]1CCCNC1 [ZIDEBACTAM] | ≤ 0.12 µg/mL | > 16 µg/mL | ≤ 0.12 µg/mL | > 16 µg/mL | ≤ 0.12 µg/mL | 3.3 min | ≤ 0.12 µg/mL | 8 µg/mL | 16 µg/mL | ≤ 0.12 µg/mL | ≤ 0.12 µg/mL | 8 µg/mL | ≤ 0.12 µg/mL | 8 µg/mL | > 16 µg/mL | ≤ 0.12 µg/mL | > 16 µg/mL | 16 µg/mL | ≤ 0.12 µg/mL | > 16 µg/mL | MIC (Klebsiella pneumoniae [36]): ≤ 0.12 µg/mL; MIC (Acinetobacter baumannii [21]): > 16 µg/mL; MIC (Klebsiella pneumoniae [22]): ≤ 0.12 µg/mL; MIC (Acinetobacter baumannii [23]): 16 µg/mL; MIC (Klebsiella pneumoniae [24]): ≤ 0.12 µg/mL; MIC (Acinetobacter baumannii [25]): 16 µg/mL; MIC (Pseudomonas aeruginosa [26]): > 16 µg/mL; MIC (Klebsiella pneumoniae [27]): ≤ 0.12 µg/mL; MIC (Klebsiella pneumoniae [28]): ≤ 0.12 µg/mL; MIC (Acinetobacter baumannii [29]): ≤ 0.12 µg/mL; MIC (Pseudomonas aeruginosa [30]): 16 µg/mL; MIC (Acinetobacter baumannii [31]): > 16 µg/mL; MIC (Acinetobacter baumannii [32]): > 16 µg/mL; MIC (Acinetobacter baumannii [33]): 0.25 µg/mL; K (Bacteria [34]): 1.1 10^-3/s; MIC (Acinetobacter baumannii [35]): > 16 µg/mL
